According to ChEMBL document CHEMBL3774372, “Design, physico-chemical properties and biological evaluation of some new N-[(phenoxy)alkyl]- and N-{2-[2-(phenoxy)ethoxy]ethyl}aminoalkanols as anticonvulsant agents” (Bioorg Med Chem, 2016):
Activity calls are given as the source filed them.

Assays:
[1] = Displacement of [3H]alpha,beta-MeATP from rat urinary bladder P2X receptor
[2] = tested on: Rattus norvegicus; assay: Neurotoxicity in rat at 30 mg/kg, ip after […] by rotarod test; type: toxicity, organism-based; settings: in vivo
[3] = tested on: Rattus norvegicus; assay: Neurotoxicity in rat at 30 mg/kg, ip after 0.5 hrs by rotarod test; type: toxicity, organism-based; settings: in vivo
[4] = tested on: Rattus norvegicus; assay: Neurotoxicity in rat at 30 mg/kg, ip after 1 hr by rotarod test; type: toxicity, organism-based; settings: in vivo
[5] = tested on: Rattus norvegicus; assay: Neurotoxicity in rat at 30 mg/kg, ip after 2 hrs by rotarod test; type: toxicity, organism-based; settings: in vivo
[6] = tested on: Rattus norvegicus; assay: Neurotoxicity in rat at 30 mg/kg, ip after 4 hrs by rotarod test; type: toxicity, organism-based; settings: in vivo
[7] = tested on: Rattus norvegicus; assay: Neurotoxicity in rat at 30 mg/kg, po after […] by rotarod test; type: toxicity, organism-based; settings: in vivo
[8] = tested on: Rattus norvegicus; assay: Neurotoxicity in rat at 30 mg/kg, po after 0.5 hrs by rotarod test; type: toxicity, organism-based; settings: in vivo
[9] = tested on: Rattus norvegicus; assay: Neurotoxicity in rat at 30 mg/kg, po after 1 hr by rotarod test; type: toxicity, organism-based; settings: in vivo
[10] = tested on: Rattus norvegicus; assay: Neurotoxicity in rat at 30 mg/kg, po after 2 hrs by rotarod test; type: toxicity, organism-based; settings: in vivo
[11] = tested on: Rattus norvegicus; assay: Neurotoxicity in rat at 30 mg/kg, po after 4 hrs by rotarod test; type: toxicity, organism-based; settings: in vivo
[12] = tested on: Mus musculus; assay: Neurotoxicity in mouse at 30 mg/kg, ip after 2 hrs by rotarod test; type: toxicity, organism-based; settings: in vivo
[13] = tested on: Mus musculus; assay: Neurotoxicity in mouse at 30 mg/kg, ip after 0.5 hrs by rotarod test; type: toxicity, organism-based; settings: in vivo
In short: (§1)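 Mice were dosed ip with compound suspended in 0.5% methylcellulose. Rotarod: a 1 in. knurled rod turning at 6 rpm. Neurotoxicity was scored as failure to stay on the rod for at least 1 min in each of three trials. Results are given as the number of animals affected out of the number tested.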

[14] = tested on: Mus musculus; assay: Neurotoxicity in mouse at 30 mg/kg, ip after 4 hrs by rotarod test; type: toxicity, organism-based; settings: in vivo; in short: as §1
[15] = tested on: Mus musculus; assay: Neurotoxicity in mouse at 100 mg/kg, ip after 0.5 hrs by rotarod test; type: toxicity, organism-based; settings: in vivo; in short: as §1
[16] = tested on: Mus musculus; assay: Neurotoxicity in mouse at 300 mg/kg, ip after 0.5 hrs by rotarod test; type: toxicity, organism-based; settings: in vivo; in short: as §1
[17] = tested on: Rattus norvegicus; assay: Anticonvulsant activity in rat assessed as protection against maximal electric shock-induced seizures at 30 mg/kg, po measured after 0.5 hrs; type: functional, organism-based
In short: (§2)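 Rats dosed ip or orally as 0.5% methylcellulose suspension; maximal electroshock at listed time. Protection = abolition of hindlimb tonic extension; 4 rats per group, scored protected/tested.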

[18] = tested on: Rattus norvegicus; assay: Anticonvulsant activity in rat assessed as protection against maximal electric shock-induced seizures at 30 mg/kg, po measured after 1 hr; type: functional, organism-based; in short: as §2
[19] = tested on: Mus musculus; assay: Anticonvulsant activity in mouse assessed as protection against maximal electric shock-induced seizures at 100 mg/kg, ip measured after […]; type: functional, organism-based
[20] = tested on: Mus musculus; assay: Anticonvulsant activity in mouse assessed as protection against 6 Hz psychomotor seizure at 100 mg/kg, ip after 2 hrs; type: functional, organism-based
In short: (§3)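 Suspension in 0.5% methylcellulose given ip to mice; corneal stimulation with 0.2 ms monopolar rectangular pulses at 6 Hz for 3 s from a constant current device, mice restrained then released to observation cage. Protected if normal exploratory behaviour resumed within 10 s of stimulation. Scored as protected/tested, 4 mice per group.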

[21] = tested on: Mus musculus; assay: Neurotoxicity in mouse at 100 mg/kg, ip after 2 hrs by rotarod test; type: toxicity, organism-based; settings: in vivo; in short: as §1
[22] = tested on: Rattus norvegicus; assay: Anticonvulsant activity in rat assessed as protection against maximal electric shock-induced seizures at 30 mg/kg, po measured after 2 hrs; type: functional, organism-based; in short: as §2
[23] = tested on: Rattus norvegicus; assay: Anticonvulsant activity in rat assessed as protection against maximal electric shock-induced seizures at 30 mg/kg, po measured after 4 hrs; type: functional, organism-based; in short: as §2
[24] = tested on: Mus musculus; assay: Anticonvulsant activity in mouse assessed as protection against 6 Hz psychomotor seizure at 100 mg/kg, ip after 4 hrs; type: functional, organism-based; in short: as §3
[25] = tested on: Mus musculus; assay: Anticonvulsant activity in mouse assessed as protection against maximal electric shock-induced seizures at 30 mg/kg, ip measured after 1 hr; type: functional, organism-based
In short: (§4)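 Mice dosed ip with suspension in 0.5% methylcellulose; maximal electroshock applied at the listed time after dosing. Protection = abolition of hindlimb tonic extension component of seizure; reported as animals protected/animals tested.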

[26] = tested on: Mus musculus; assay: Anticonvulsant activity in mouse assessed as protection against maximal electric shock-induced seizures at 30 mg/kg, ip measured after 4 hrs; type: functional, organism-based; in short: as §4
[27] = tested on: Mus musculus; assay: Anticonvulsant activity in mouse assessed as protection against maximal electric shock-induced seizures at 100 mg/kg, ip measured after 0.5 hrs; type: functional, organism-based; in short: as §4
[28] = tested on: Mus musculus; assay: Anticonvulsant activity in mouse assessed as protection against maximal electric shock-induced seizures at 100 mg/kg, ip measured after 1 hr; type: functional, organism-based; in short: as §4
[29] = tested on: Mus musculus; assay: Anticonvulsant activity in mouse assessed as protection against maximal electric shock-induced seizures at 100 mg/kg, ip measured after 4 hrs; type: functional, organism-based; in short: as §4
[30] = tested on: Mus musculus; assay: Neurotoxicity in mouse at 30 mg/kg, ip after […] by rotarod test; type: toxicity, organism-based; settings: in vivo
[31] = tested on: Mus musculus; assay: Neurotoxicity in mouse at 30 mg/kg, ip after 1 hr by rotarod test; type: toxicity, organism-based; settings: in vivo
[32] = tested on: Mus musculus; assay: Neurotoxicity in mouse at 100 mg/kg, ip after 1 hr by rotarod test; type: toxicity, organism-based; settings: in vivo; in short: as §1
[33] = tested on: Mus musculus; assay: Neurotoxicity in mouse at 100 mg/kg, ip after 4 hrs by rotarod test; type: toxicity, organism-based; settings: in vivo; in short: as §1
[34] = tested on: Rattus norvegicus; assay: Anticonvulsant activity in rat assessed as protection against maximal electric shock-induced seizures at 30 mg/kg, ip measured after 1 hr; type: functional, organism-based; in short: as §2
[35] = tested on: Rattus norvegicus; assay: Anticonvulsant activity in rat assessed as protection against maximal electric shock-induced seizures at 30 mg/kg, ip measured after 4 hrs; type: functional, organism-based; in short: as §2
[36] = tested on: Rattus norvegicus; assay: Anticonvulsant activity in rat assessed as protection against maximal electric shock-induced seizures at 30 mg/kg, po measured after […]; type: functional, organism-based
[37] = target: 5-hydroxytryptamine receptor 2B (Homo sapiens, UniProt P41595); assay: Displacement of [125I](+/-)DOI from human recombinant 5-HT2B receptor expressed in CHO cells; type: cell-based
Chain of 5-hydroxytryptamine receptor 2B (P41595 whole entry): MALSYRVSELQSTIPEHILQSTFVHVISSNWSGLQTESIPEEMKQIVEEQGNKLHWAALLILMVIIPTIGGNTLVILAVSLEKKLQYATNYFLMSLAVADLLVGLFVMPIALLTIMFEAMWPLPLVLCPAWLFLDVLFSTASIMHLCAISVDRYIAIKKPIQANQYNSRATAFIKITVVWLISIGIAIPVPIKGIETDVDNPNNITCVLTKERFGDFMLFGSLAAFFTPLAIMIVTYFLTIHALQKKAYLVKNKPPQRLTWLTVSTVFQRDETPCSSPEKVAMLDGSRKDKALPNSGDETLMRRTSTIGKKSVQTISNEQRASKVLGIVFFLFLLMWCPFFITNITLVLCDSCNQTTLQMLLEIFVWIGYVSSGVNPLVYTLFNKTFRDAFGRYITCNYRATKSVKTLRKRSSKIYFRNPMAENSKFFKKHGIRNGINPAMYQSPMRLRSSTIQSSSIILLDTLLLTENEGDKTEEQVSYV

[38] = tested on: Mus musculus; assay: Anticonvulsant activity in ip dosed mouse assessed as protection against maximal electric shock-induced seizures; type: functional, organism-based
In short: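 Compound suspended in 0.5% methylcellulose and given ip to mice; screening doses 30, 100 and 300 mg/kg, read at 0.25–4 h. Protection was defined as abolition of hindlimb tonic extension.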

[39] = Neurotoxicity in ip dosed mouse by rotarod test; type: toxicity, organism-based; settings: in vivo
[40] = tested on: Mus musculus; assay: Anticonvulsant activity in ip dosed mouse assessed as protection against maximal electric shock-induced seizures measured after […]; type: functional
[41] = tested on: Mus musculus; assay: Anticonvulsant activity in ip dosed mouse assessed as protection against subcutaneous pentylenetetrazol-induced seizures measured after […]; type: functional
[42] = Neurotoxicity in ip dosed mouse after […] by rotarod test; type: toxicity, organism-based; settings: in vivo

SMILES: Nc1ncnc2c1ncn2[C@@H]1O[C@H](COP(=O)(O)CP(=O)(O)OP(=O)(O)O)[C@@H](O)[C@H]1O [DIPHOSPHOMETHYLPHOSPHONIC ACID ADENOSYL ESTER]
- IC50 [1]: 1.9 nM

SMILES: Cc1cccc(C)c1OCCOCCN[C@@H](C)CO.Cl
- Activity [2]: Non-toxic
- Activity [3]: Non-toxic
- Activity [4]: Non-toxic
- Activity [5]: Non-toxic
- Activity [6]: Non-toxic
- Activity [7]: Non-toxic
- Activity [8]: Non-toxic
- Activity [9]: Non-toxic
- Activity [10]: Non-toxic
- Activity [11]: Non-toxic
- Activity [12]: Non-toxic
- Activity [13]: Non-toxic
- Activity [14]: Non-toxic
- Activity [15]: Non-toxic
- Activity [16]: Toxic

SMILES: Cc1cccc(OCCCN2CCCC(O)C2)c1C (centres undefined)
- Activity [17]: inactive
- Activity [18]: inactive
- Activity [19]: Active
- Activity [20]: inactive
- Activity [21]: Non-toxic
- Activity [22]: inactive
- Activity [23]: inactive
- Activity [2]: Non-toxic
- Activity [3]: Non-toxic
- Activity [4]: Non-toxic
- Activity [5]: Non-toxic
- Activity [6]: Non-toxic
- Activity [7]: Non-toxic
- Activity [8]: Non-toxic
- Activity [9]: Non-toxic
- Activity [10]: Non-toxic
- Activity [11]: Non-toxic
- Activity [24]: inactive
- Activity [25]: inactive
- Activity [26]: inactive
- Activity [27]: Active
- Activity [28]: Active
- Activity [29]: inactive
- Activity [30]: Non-toxic
- Activity [13]: Non-toxic
- Activity [31]: Non-toxic
- Activity [14]: Non-toxic
- Activity [32]: Non-toxic
- Activity [33]: Non-toxic
- Activity [34]: inactive
- Activity [35]: inactive
- Activity [36]: inactive

SMILES: COc1cc(CC(C)N)c(OC)cc1I (racemic)
- IC50 [37]: 2.5 nM

SMILES: Cc1cccc(C)c1OCCN[C@H](C)CO
- EC50 [38]: 5.34 mg/kg
- TD50 [39]: 29.5 mg/kg
- ED50 [40]: 5.34 mg/kg
- ED50 [41]: > 50 mg/kg
- TD50 at […] [42]: 29.5 mg/kg
